KCNQ1 block = inhibitors of human KCNQ1 channel, primary screen, cell-based, thallium flux, high-throughput | Potassium voltage-gated channel subfamily KQT member 1 (Homo sapiens), P51787 | CHO-K1 KCNQ1, FluxOR thallium flux fluorescence; active compounds read high | B-score at 10 µM | 1.3% of 310,000 active | AID 2642, 2010;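 active means compounds whose thallium flux B-score, printed positive for inhibition, exceeds three library SD while starting fluorescence stays within three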;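 further: channel opened by potassium depolarization with thallium stimulus after 20 min compound exposure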
hERG protect = hERG rescue from dofetilide block, primary screen, cell-based, CHO-hERG, FluxOR thallium flux, dofetilide IC70; activation (rescue from dofetilide block), less the hit threshold, % at 10 µM; Voltage-gated inwardly rectifying potassium channel KCNH2 (Homo sapiens), Q12809; dofetilide IC70 present; AID 1511, 2009; 0.51% of 310,000 active;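 active means activation above the mean of controls blocked by dofetilide plus 5 SD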;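 further: thallium influx through hERG after potassium depolarization seen as dye fluorescence rise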
KCNQ1 act = potentiators or activators of KCNQ1 channel, primary screen, cell-based, thallium flux, high-throughput | CHO-K1 KCNQ1, thallium flux FluxOR fluorescence; active compounds read high | B-score at 10 µM | 0.35% of 310,000 active | AID 2648, 2010;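 active means fluorescence ratio B-score, a plate-corrected score, at least three library SD, with initial intensity B-score within 5 SD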
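Schedule – 37 °C overnight plating, 90-min dark dye load, 20-min compound pretreatment · System – stable KCNQ1 CHO-K1 line · Probe or stimulus – thallium- and potassium-containing depolarizing buffer · Measured by – kinetic FluxOR fluorescence, 10 s baseline plus 110 s post-stimulus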
KCNK9 block = KCNK9 potassium channel inhibitors, primary screen, HEK293 cells, thallium flux; B-score at 10 µM; Potassium channel subfamily K member 9 (Homo sapiens), Q9NPC2; 1.2% of 310,000 active; FluxOR thallium flux fluorescence; active compounds read low;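 active means ratio B-score over 3 SD below the library mean, with starting fluorescence within 5 SD of its mean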;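 further: negative B-score means less thallium flux so channel inhibition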
PHOSPHO1 inh = PubChem AID 1565; Phosphoethanolamine/phosphocholine phosphatase (Homo sapiens), Q8TCT1; recombinant PHOSPHO1, absorbance phosphatase assay; inhibition, % at 13.3 µM; 1.1% of 290,000 active; in the data active means inhibition above about 60%
Target sequence (Q8TCT1 whole entry, looked up): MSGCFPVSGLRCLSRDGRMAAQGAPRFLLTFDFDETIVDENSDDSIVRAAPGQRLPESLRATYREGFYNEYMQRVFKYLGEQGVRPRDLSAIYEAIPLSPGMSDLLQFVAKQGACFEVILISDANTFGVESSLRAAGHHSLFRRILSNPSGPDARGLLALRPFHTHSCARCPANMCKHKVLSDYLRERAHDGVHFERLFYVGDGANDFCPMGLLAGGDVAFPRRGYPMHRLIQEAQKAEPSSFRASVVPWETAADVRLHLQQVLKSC
KCNK3 inh = human KCNK3 channel inhibitors, primary screen, CHO cells, FluxOR thallium flux, B-score. Potassium channel subfamily K member 3 (Homo sapiens), O14649. FluxOR fluorescence; active compounds read low. B-score at 10 µM. 0.84% of 340,000 active. AID 602410, 2012;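 active means B-score under library mean minus 4 SD, starting fluorescence ratio at most library mean plus 5 SD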;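 further: more negative B-score means stronger inhibition of thallium flux through KCNK3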
Target sequence (O14649 whole entry, looked up): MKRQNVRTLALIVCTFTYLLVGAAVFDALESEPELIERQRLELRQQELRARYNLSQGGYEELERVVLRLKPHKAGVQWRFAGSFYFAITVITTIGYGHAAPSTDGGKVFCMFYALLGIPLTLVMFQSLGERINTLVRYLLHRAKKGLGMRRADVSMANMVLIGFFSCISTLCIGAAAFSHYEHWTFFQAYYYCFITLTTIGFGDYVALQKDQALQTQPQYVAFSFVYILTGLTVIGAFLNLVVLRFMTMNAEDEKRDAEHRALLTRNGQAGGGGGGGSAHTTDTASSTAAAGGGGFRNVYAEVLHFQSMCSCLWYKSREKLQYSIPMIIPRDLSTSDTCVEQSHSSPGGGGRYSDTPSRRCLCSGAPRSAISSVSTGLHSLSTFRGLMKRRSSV
KCNK9 block conf = KCNK9 potassium channel inhibitors, confirmation, HEK293 cells, thallium flux, duplicate; shares compounds with KCNK9 block; FluxOR thallium flux fluorescence; inhibition, % at 10 µM; 43% of 4,900 active; AID 492992, 2010;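 active means thallium signal inhibited by more than 5 SD of the compound-free buffer control wells, on both duplicate plates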;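 further: 0% = assay buffer control wells without compound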
Kir21 sel = mouse Kir2.1 channel inhibition, confirmation, selectivity assay for KCNK9 modulator project, cell-based, HEK293, thallium flux | 4% of 4,900 active | AID 492993, 2010 | inhibition, % at 10 µM | Kir2.1 cells, FluxOR thallium flux fluorescence | shares compounds with KCNK9 block;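 active means thallium signal drop more than 5 SD beyond the mean of the no-compound control wells, seen in both duplicate plates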;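 further: signal is fluorescence rise after thallium addition divided by baseline fluorescence; plate controls were assay buffer only for no effect and full block by chlorpromazine control for full effect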
KCNK9 uninduced = thallium flux in non-induced HEK293 cells, confirmation, counter-screen for KCNK9 inhibitor project, cell-based, second counter screen, non-induced KCNK9-HEK293; 40% of 4,900 active; AID 492997, 2010; shares compounds with KCNK9 block; FluxOR thallium flux; inhibition, % at 10 µM;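 active means thallium signal drop beyond 5 SD of the untreated control mean, on both duplicate plates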;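 further: plate controls were buffer only IC0 wells for no effect and SID17386958 at its maximal inhibitory level for full effect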
* = called active by the depositor. Shown are actives, neighbours in structure and some others; about 4% of the full set was active somewhere.

For CCCCNC(=O)CSc1nc2ccccc2c(=O)n1CC1COc2ccccc2O1 (configuration not stated) the results were KCNQ1 block inactive, hERG protect -18, KCNQ1 act inactive, KCNK9 block inactive, PHOSPHO1 inh 9 and KCNK3 inh inactive.
O=C(/C=C/c1ccccc1)NCCSc1ccc(Cl)cc1 was read as KCNQ1 block inactive, hERG protect -6, KCNQ1 act inactive, KCNK9 block inactive, PHOSPHO1 inh -9, KCNK3 inh inactive, KCNK9 block conf inactive, Kir21 sel inactive and KCNK9 uninduced inactive.
CCCNC(=O)c1c(CSc2ccc(Cl)cc2)noc1C(=O)NCc1ccccc1 was read as KCNQ1 block inactive, hERG protect -7, KCNQ1 act inactive, KCNK9 block inactive, KCNK3 inh inactive, KCNK9 block conf inactive, Kir21 sel inactive and KCNK9 uninduced inactive.
For CCCCCn1c(=O)c(C(=O)c2ccccc2)nc2ccccc21 the results were KCNQ1 block inactive, hERG protect -12, KCNQ1 act inactive, KCNK9 block -15*, PHOSPHO1 inh 28, KCNK3 inh inactive, KCNK9 block conf 46%*, Kir21 sel inactive and KCNK9 uninduced 30%*.
`COc1cc2c(cc1NC(=S)Nc1cccc3ccccc13)oc1ccccc12` gave KCNQ1 block inactive, hERG protect -5, KCNQ1 act inactive, KCNK9 block inactive, PHOSPHO1 inh -48 and KCNK3 inh inactive.
COc1ccccc1C1CCN(C(=O)c2cnn(-c3ccccc3)c2C)CC1 was read as KCNQ1 block inactive, hERG protect -12, KCNQ1 act inactive, KCNK9 block inactive, PHOSPHO1 inh 16, KCNK3 inh inactive, KCNK9 block conf inactive, Kir21 sel inactive and KCNK9 uninduced inactive.
Screening CN(CC(=O)NC1CCCCCCC1)S(=O)(=O)c1cccc2cccnc12 returned KCNQ1 block inactive, hERG protect -6, KCNQ1 act inactive, KCNK9 block inactive, PHOSPHO1 inh -7, KCNK3 inh inactive, KCNK9 block conf inactive, Kir21 sel inactive and KCNK9 uninduced inactive.
`Cc1cc(C)c(S(=O)(=O)c2ccccc2)c(OC(=O)c2c(Cl)cc(Cl)cc2Cl)n1` gave KCNQ1 block inactive, hERG protect -7, KCNQ1 act inactive, KCNK9 block -10*, PHOSPHO1 inh 1, KCNK3 inh inactive, KCNK9 block conf 52%*, Kir21 sel inactive and KCNK9 uninduced 32%*.
Cn1cccc1-c1cc(C(=O)N/N=C/c2cc(Br)ccc2O)[nH]n1 was read as KCNQ1 block inactive, hERG protect -11, KCNQ1 act inactive, KCNK9 block inactive, PHOSPHO1 inh 28 and KCNK3 inh inactive.
Screening Cc1cc(C)c2nc(NNC(=O)c3ccc(S(=O)(=O)N4CCCCC4)cc3)sc2c1 returned KCNQ1 block inactive, hERG protect -12, KCNQ1 act inactive, KCNK9 block inactive, PHOSPHO1 inh -4, KCNK3 inh inactive, KCNK9 block conf inactive, Kir21 sel inactive and KCNK9 uninduced inactive.
For CCc1ccc(N=C2NC(=O)/C(=C/c3ccc(OCC(=O)O)c(OC)c3)S2)cc1 the results were KCNQ1 block inactive, hERG protect -3, KCNQ1 act inactive, KCNK9 block inactive, PHOSPHO1 inh 34, KCNK3 inh inactive, KCNK9 block conf inactive, Kir21 sel inactive and KCNK9 uninduced inactive.
For CC(C)Oc1cccc(C(=O)C2CCCN(Cc3cnc(N4CCCC4)s3)C2)c1 (configuration not stated) the results were KCNQ1 block inactive, hERG protect -4, KCNQ1 act inactive, KCNK9 block inactive, PHOSPHO1 inh 37, KCNK3 inh inactive, KCNK9 block conf inactive, Kir21 sel inactive and KCNK9 uninduced inactive.
COc1ccc(CNC(=O)C(C)N2C(=O)NC(c3ccccc3)(c3ccccc3)C2=O)cc1 (configuration not stated) was read as KCNK3 inh inactive.
`CCn1cc(CN2CCC(n3nccc3NC(=O)CCCc3ccccc3)CC2)cn1` gave KCNQ1 block inactive, hERG protect -13, KCNQ1 act inactive, KCNK9 block inactive, PHOSPHO1 inh 23 and KCNK3 inh inactive.
`Cc1ccc(S(=O)(=O)N(C)C)cc1-n1c(SCC(=O)Nc2ccc(F)c(F)c2F)nc2ccccc2c1=O` gave KCNQ1 block inactive, hERG protect -3, KCNQ1 act inactive, KCNK9 block -14*, PHOSPHO1 inh -2, KCNK3 inh inactive, KCNK9 block conf 64%*, Kir21 sel inactive and KCNK9 uninduced 40%*.
Screening CC(C)(C)n1nnnc1C(c1cccnc1)N(Cc1ccccc1)Cc1cccs1 (configuration not stated) returned KCNQ1 block inactive, hERG protect -8, KCNQ1 act inactive, KCNK9 block -13*, PHOSPHO1 inh 11, KCNK3 inh inactive, KCNK9 block conf 46%*, Kir21 sel inactive and KCNK9 uninduced 52%*.
Screening O=C(Cc1cccs1)Nc1nnc(SCc2cccc3ccccc23)s1 returned KCNQ1 block inactive, hERG protect -5, KCNQ1 act inactive, KCNK9 block inactive, PHOSPHO1 inh -67 and KCNK3 inh inactive.
Screening CCCCc1ccc(-n2nnnc2SCC(=O)Nc2cc(OC)c([N+](=O)[O-])cc2C)cc1 returned KCNQ1 block inactive, hERG protect -9, KCNQ1 act inactive, KCNK9 block inactive, PHOSPHO1 inh 21, KCNK3 inh inactive, KCNK9 block conf inactive, Kir21 sel inactive and KCNK9 uninduced inactive.
Screening O=[N+]([O-])c1ccc(COc2cccc(CNc3ccc(F)cc3)c2)cc1 returned KCNQ1 block 6*, hERG protect -2, KCNQ1 act inactive, KCNK9 block -8.3*, PHOSPHO1 inh 8, KCNK3 inh inactive, KCNK9 block conf 41%*, Kir21 sel inactive and KCNK9 uninduced inactive.

Screens as filed in PubChem BioAssay.
